HSP90 inh: HSP90 inhibitors, primary screen, cell lysate, luminescence | Rabbit reticulocyte lysate, luciferase refolding luminescence, 3 h | inhibition, % at 5.6 µM | Heat shock protein HSP 90 (rabbit reticulocyte lysate; luciferase refolding) | actives 0.91% (n = 290,000);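 active means inhibition above the screen-wide mean plus 3 SD, computed separately per campaign, cut at about 16% in these data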;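 further: 0% = DMSO wells and 100% = 60 µM geldanamycin wells; inhibitors lower the luminescence because luciferase stays unfolded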
SENP1 FRET inh: human SENP1 catalytic domain inhibitors, primary screen, biochemical, FRET, uHTS. Sentrin-specific protease 1 (Homo sapiens), Q9P0U3. actives 0.21% (n = 360,000). inhibition, % at 10 µM. AID 624204, 2012. recombinant SENP1 catalytic domain, CyPet-SUMO1-YPet FRET cleavage;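 active means inhibition at least 30% at 10 µM, raw YFP signal under a set limit, fluorescence ratio 0.5 to 1.5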;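 further: 0% = enzyme with DMSO and 100% = no enzyme wells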
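system = hSENP1 catalytic domain, recombinant | reagent = SFCypet-SUMO1-SFYpet substrate at 25 nM | doses = one dose per compound, 10 µM, 0.5% DMSO | incubation = enzyme reaction for 50 min at room temperature, dark | measured by = FRET, CFP and YFP emission | controls = no-enzyme low, enzyme-DMSO high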
SENP8 block-1: SENP8 protease inhibitors, primary screen, biochemical, luminescence | AID 2540, 2010 | Sentrin-specific protease 8 (Homo sapiens), Q96LD8 | inhibition, % at 10 µM | purified SENP8, Z-RLRGG-aminoluciferin cleavage | actives 1.2% (n = 330,000); in the data active means inhibition above about 50%
SENP7 block: SENP7 protease inhibitors, primary screen, biochemical, luminescence, uHTS; recombinant SENP7, Z-RLRGG-aminoluciferin luminescence, 40 min; inhibition, % at 5 µM; actives 1.5% (n = 330,000); AID 434973, 2010;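 active means inhibition above about 50% at the single test dose, limit read from the data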;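 further: plate controls were DMSO with enzyme for no effect and no enzyme buffer wells for full effect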
Target sequence (Q9BQF6 706-1050 limits assumed): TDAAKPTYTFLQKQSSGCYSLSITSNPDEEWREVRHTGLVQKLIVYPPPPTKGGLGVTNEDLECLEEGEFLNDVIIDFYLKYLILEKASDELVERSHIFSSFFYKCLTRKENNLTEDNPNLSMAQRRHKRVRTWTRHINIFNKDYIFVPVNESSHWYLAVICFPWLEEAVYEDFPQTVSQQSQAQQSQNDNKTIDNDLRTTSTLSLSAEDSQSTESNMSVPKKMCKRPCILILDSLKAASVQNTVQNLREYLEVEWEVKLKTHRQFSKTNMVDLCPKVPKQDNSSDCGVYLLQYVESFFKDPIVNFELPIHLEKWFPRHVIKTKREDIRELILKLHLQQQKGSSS
SENP6 block: SENP6 protease inhibitors, primary screen, biochemical, luminescence, uHTS; Sentrin-specific protease 6 (Homo sapiens), Q9GZR1; Recombinant SENP6 catalytic domain, aminoluciferin luminescence; inhibition, % at 10 µM; actives 1.8% (n = 330,000);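 active means inhibition above about 50% at the single tested dose, limit read from the data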;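 further: plate controls were DMSO wells with enzyme for no effect and DMSO wells lacking enzyme for full effect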
SENP8 block-2: human SENP8 protease inhibitors, primary screen, biochemical, fluorescence, Nedd8 protein substrate, uHTS | inhibition, % at 20 µM | recombinant SENP8 | Sentrin-specific protease 8 (Homo sapiens), Q96LD8 | actives 0.64% (n = 360,000); in the data active means inhibition mostly above about 40%, no sharp cut-off; inactive means mostly below about 27%
SENP8 confirm: SENP8 protease inhibitors, retest, confirmation, biochemical, luminescence, single concentration; shares compounds with SENP7 block; Recombinant SENP8, Z-RLRGG-aminoluciferin luminescence, 60 min; inhibition, % at 12.5 µM; actives 40% (n = 6,200); AID 488912, 2010;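 active means mean inhibition across replicates above about 50%, limit read from the data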
SENP6 confirm: SENP6 protease inhibitors, confirmation, biochemical, luminescence, single concentration; shares compounds with SENP7 block; recombinant SENP6, Z-RLRGG-aminoluciferin luminescence; inhibition, % at 12.5 µM; actives 58% (n = 6,200)
SENP7 conf: SENP7 protease inhibitors, retest, confirmation, biochemical, luminescence, single concentration; actives 69% (n = 6,200); shares compounds with SENP7 block; recombinant SENP7, Z-RLRGG-aminoluciferin luminescence, 40 min; inhibition, % at 12.5 µM; AID 488917, 2010
Casp3 select: caspase-3 protease inhibitors, confirmation, selectivity assay for SENP inhibitor project, biochemical, single concentration | shares compounds with SENP7 block | purified caspase-3, Z-DEVD-aminoluciferin luminescence, 60 min | inhibition, % at 12.5 µM | actives 60% (n = 6,200) | AID 488918, 2010;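 active means mean inhibition above about 50%, limit read from the data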;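 further: plate controls were enzyme with DMSO for no effect and wells without caspase-3 for full effect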
Target sequence (P42574 28-227 limits assumed): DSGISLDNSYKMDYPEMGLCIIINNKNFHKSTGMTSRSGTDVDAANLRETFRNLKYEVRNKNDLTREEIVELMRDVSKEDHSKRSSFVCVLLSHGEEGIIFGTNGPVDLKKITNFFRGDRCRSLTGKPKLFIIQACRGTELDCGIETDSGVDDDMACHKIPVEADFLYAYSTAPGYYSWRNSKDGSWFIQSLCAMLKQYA
Luc interf: luminescence interference (SENP counter-screen). inhibition, % at 12.5 µM. shares compounds with SENP7 block. Pre-incubated SENP8/Z-RLRGG-aminoluciferin, luciferase luminescence interference. actives 39% (n = 6,200);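 active means mean inhibition above about 50% when retested at one dose, limit read from the data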;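 further: plate controls were DMSO wells with completed reaction for no effect and substrate without enzyme for full effect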
Numbers without * were called inactive; i = inactive; / = no result shown. An excerpt weighted towards active compounds, which were near 2.9% of everything screened.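 How the source made its calls, unless noted: active means mean inhibition above about 50% in the one-dose retest (limit read from the data); inactive means the rest.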

SMILES	HSP90 inh	SENP1 FRET inh	SENP8 block-1	SENP7 block	SENP6 block	SENP8 block-2	SENP8 confirm	SENP6 confirm	SENP7 conf	Casp3 select	Luc interf
O=C(O)c1cc(-c2ccc3ccccc3c2)nc2ccc(F)cc12	-7	-2	66*	33	73*	-369	-2	6	14	9	24
C/C(=N\OC(=O)c1ccc(Br)cc1)c1ccccn1	-3	5	93*	97*	97*	14	43	54*	44	46	12
Cc1ccc(-c2nc3ccccc3n2C)o1	8	-2	79*	83*	70*	-151	91*	91*	98*	95*	90*
NS(=O)(=O)c1ccc(N=Nc2c(-c3ccccc3)[nH]n(-c3nc(-c4ccccc4)cs3)c2=O)cc1	3	7	-13	-7	0	30	/	/	/	/	/
Cc1cc(C(=O)CSc2nc(N)cc(=O)[nH]2)ccc1F	-2	-1	90*	1	7	20	2	4	3	-4	1
O=C(Nc1cccc(Cl)c1)Nc1ccccc1C(=O)NCc1ccco1	0	0	68*	76*	73*	-404	14	47	96*	43	46
CC(C)OC(=O)CSc1nnc(CNc2ccc(Cl)cc2)n1C	2	-1	5	8	0	10	/	/	/	/	/
CCOc1ccc(CCN2C(=O)C(=O)N([C@@H](CC(C)C)CN3CCC[C@H]3CN3C(=O)C(=O)NC[C@@H]3Cc3ccccc3)C[C@@H]2Cc2ccccc2)cc1	/	2	/	/	/	13	/	/	/	/	/
CCOc1ccc(NC2=CC(=O)C(=O)c3ccccc32)cc1	/	0	/	/	/	-186	/	/	/	/	/
N#C/C(=C(/O)C(Cl)(Cl)Cl)c1nc2ccccc2[nH]1	2	-9	87*	75*	96*	29	90*	90*	100*	91*	55*
Cc1nc2nc(-c3ccc(F)cc3)cn2nc1C	-4	-21	71*	1	67*	-318	47	92*	100*	97*	54*
CCOc1ccc(S(=O)(=O)Nc2ccc(C(=O)NCC(c3ccco3)N3CCCCC3)cc2)cc1 (stereo not drawn)	/	-1	-1	13	-12	3	/	/	/	/	/
OC1=C(O)c2nc3cc(F)ccc3nc21	1	-12	-1	-2	11	17	/	/	/	/	/
COc1ccccc1C(=O)Nc1ccc2c(c1)CCCN2C(=O)c1cccs1	0	2	47	55*	54*	3	66*	64*	84*	65*	58*
O=C1c2ccc(Cl)cc2S(=O)(=O)c2cccc(C(=O)N3CCN(c4ncc(Br)cn4)CC3)c21	/	1	-4	8	-1	-4	/	/	/	/	/
CCCCN1C(=O)/C(=C/C=C2\Oc3ccccc3N2CC)SC1=S	-3	-19	/	/	/	32	/	/	/	/	/
CC1CC(C)CN(C(=O)C(C)N2CCN(S(=O)(=O)c3ccc(Br)s3)CC2)C1 (stereo not drawn)	/	0	-2	11	2	3	/	/	/	/	/
c1ccc2c(c1)Cn1nnnc1-2	-2	3	-8	-12	3	2	/	/	/	/	/
CCOc1ccc(-c2nc(-c3ccccc3C)no2)cc1	-2	/	95*	99*	93*	/	70*	56*	32	78*	25
COCCCn1cnnc1SC(C)C(=O)Nc1ccc(S(=O)(=O)N2CCOCC2)cc1 (stereo not drawn)	/	1	-3	5	-6	17	/	/	/	/	/
COCCn1c(C)cc(C(=O)COC(=O)c2ccc(Br)o2)c1C	4	2	35	41	51*	4	44	40	80*	73*	64*
CCCCn1c(N)c(N(C)C(=O)c2cc3c(s2)CCCCC3)c(=O)[nH]c1=O	/	-12	-9	4	3	-56	/	/	/	/	/
COc1ccc(NC(=O)c2cnn(-c3ccccc3)c2C)cc1OC	-5	-3	29	41	52*	14	25	25	64*	63*	46
O=C(Nc1cccc(Oc2ccc(C(=O)O)c(C(=O)O)c2)c1)c1ccc(-c2ccccc2)cc1	-7	3	44	2	72*	7	51*	39	64*	50*	68*
CN(C)S(=O)(=O)c1ccc(C(=O)N2CC(=O)Nc3ccc(F)cc3C2c2ccc(F)cc2)cc1 (stereo not drawn)	1	0	-2	-2	13	17	/	/	/	/	/
SMILES	HSP90 inh	SENP1 FRET inh	SENP8 block-1	SENP7 block	SENP6 block	SENP8 block-2	SENP8 confirm	SENP6 confirm	SENP7 conf	Casp3 select	Luc interf
COc1ccc(-c2sc3cc(OC)c(OC)cc3c2-c2ccc(O)cc2)cc1	/	-1	-15	-1	-28	-285	/	/	/	/	/
Cc1nnc(NC(=O)C2CCN(S(=O)(=O)c3ccc(F)c(Cl)c3)CC2)o1	/	0	6	-6	4	-4	/	/	/	/	/
COc1ccc(C(=O)c2coc3ccc(O)cc23)cc1	10	1	80*	87*	85*	18	80*	80*	98*	78*	61*
CC(C)(C)OC(=O)N1CCC(CC2CC(c3cccc(Br)c3)=NO2)(C(=O)NCC2CCCCC2)CC1 (stereo not drawn)	-1	/	1	-6	-9	/	/	/	/	/	/
CNC(C)C#Cc1ccc2c(=O)c3cc(C)c(C)cc3oc2c1 (stereo not drawn)	/	-7	67*	-4	93*	-316	33	23	47	30	71*
COc1cc(Cn2c(N)c(C#N)c3nc4ccccc4nc32)cc(OC)c1	6	-122	23	8	88*	-295	5	8	12	5	7
CN(C)S(=O)(=O)c1ccc(C(=O)NCCOc2ccccc2)cc1	3	3	1	2	-16	10	/	/	/	/	/
Cc1cccc(NC(=O)c2cc(-c3ccc(C)c(C)c3O)n[nH]2)c1	0	0	20	86*	40	31	8	15	95*	59*	54*
